Key:
P2X purinoceptor 7 [1] = target: T1, P2X purinoceptor 7 (Rattus norvegicus, UniProt Q64663); assay: Antagonist activity at rat P2X7 receptor expressed in HEK293 cells assessed as inhibition of BzATP-induced calcium-flux measured after 60 mins by FLIPR analysis; assay type: cell-based
T1 sequence (Q64663 whole entry): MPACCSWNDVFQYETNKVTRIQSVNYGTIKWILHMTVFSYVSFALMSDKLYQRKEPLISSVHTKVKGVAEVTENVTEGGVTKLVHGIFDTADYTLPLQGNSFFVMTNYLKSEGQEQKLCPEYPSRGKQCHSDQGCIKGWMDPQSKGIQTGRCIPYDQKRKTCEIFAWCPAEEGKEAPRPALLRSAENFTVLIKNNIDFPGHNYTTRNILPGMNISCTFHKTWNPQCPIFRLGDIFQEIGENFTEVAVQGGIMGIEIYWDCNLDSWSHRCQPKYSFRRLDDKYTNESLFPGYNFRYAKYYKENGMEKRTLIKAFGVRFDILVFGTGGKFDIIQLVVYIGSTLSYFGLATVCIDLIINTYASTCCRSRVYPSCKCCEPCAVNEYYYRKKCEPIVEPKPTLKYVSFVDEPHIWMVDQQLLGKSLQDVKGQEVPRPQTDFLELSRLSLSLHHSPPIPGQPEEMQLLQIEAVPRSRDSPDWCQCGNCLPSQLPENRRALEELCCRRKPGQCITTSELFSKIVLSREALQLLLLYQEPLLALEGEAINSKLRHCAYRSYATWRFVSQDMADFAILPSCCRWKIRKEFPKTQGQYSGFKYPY
Outline: (§1)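 Stable rat or mouse P2X7 HEK293 cells in HBSS/20 mM HEPES/2.5 mM probenecid/0.05% BSA, pH 7.4, were loaded with Fluo-4 NW (37 °C 30 min, RT 30 min). After 30 min at RT, calcium fluorescence was read by FLIPR; n ≥ 3.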

THP-1 = assay: Antiinflammatory activity against human THP-1 cells assessed as reduction in LPS and BzATP-induced IL-1beta release measured after 50 mins by microplate reader; assay type: functional, cell-based; details: THP-1, 50 min
Outline: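 THP-1 cells were differentiated with IFN-γ 10 ng/mL for 48 h and primed with LPS (100 ng/mL final) for 3.5 h at 10k cells/well. Compound was added for 20 min, then BzATP (1 mM final) for 30 min at 37 °C. Supernatant IL-1β was read by human AlphaLISA.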

P2X purinoceptor 7 [2] = target: T1, P2X purinoceptor 7; assay: Displacement of [3H]-A-804598 from rat P2X7 receptor expressed in HEK293 cell membrane by in vitro binding assay; assay type: cell membranes
in vitro [3] = details: human, liver microsomes
in vitro [4] = details: rat, liver microsomes
[5] = Apparent permeability across apical to basolateral side in MDCK-MDR1 cells by LC-MS/MS analysis; details: dog
P2X purinoceptor 7 [6] = target: T2, P2X purinoceptor 7 (Homo sapiens, UniProt Q99572); assay: Antagonist activity at human P2X7 receptor expressed in HEK293 cells assessed as inhibition of BzATP-induced calcium-flux measured after 60 mins by FLIPR analysis; assay type: cell-based
T2 sequence (Q99572 whole entry): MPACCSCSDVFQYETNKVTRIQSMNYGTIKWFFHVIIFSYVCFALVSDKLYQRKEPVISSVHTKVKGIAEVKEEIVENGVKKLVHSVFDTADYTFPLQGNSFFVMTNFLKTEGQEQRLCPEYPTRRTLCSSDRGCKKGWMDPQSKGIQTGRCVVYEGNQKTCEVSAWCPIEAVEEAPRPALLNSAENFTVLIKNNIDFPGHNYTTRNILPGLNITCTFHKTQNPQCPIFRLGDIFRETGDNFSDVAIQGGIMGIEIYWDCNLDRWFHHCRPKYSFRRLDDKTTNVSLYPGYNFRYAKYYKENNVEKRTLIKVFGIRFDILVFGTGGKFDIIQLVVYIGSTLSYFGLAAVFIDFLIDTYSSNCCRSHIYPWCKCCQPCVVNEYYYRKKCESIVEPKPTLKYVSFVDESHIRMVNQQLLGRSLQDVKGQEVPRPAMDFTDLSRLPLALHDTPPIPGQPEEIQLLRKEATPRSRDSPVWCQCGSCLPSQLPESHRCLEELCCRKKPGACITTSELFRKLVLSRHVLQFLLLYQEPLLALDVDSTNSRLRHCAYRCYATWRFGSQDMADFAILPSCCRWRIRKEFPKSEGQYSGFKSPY

P2X purinoceptor 7 [7] = target: T3, P2X purinoceptor 7 (Mus musculus, UniProt Q9Z1M0); assay: Antagonist activity at mouse P2X7 receptor expressed in HEK293 cells assessed as inhibition of BzATP-induced calcium-flux measured after 60 mins by FLIPR analysis; assay type: cell-based; outline: as §1
T3 sequence (Q9Z1M0 whole entry): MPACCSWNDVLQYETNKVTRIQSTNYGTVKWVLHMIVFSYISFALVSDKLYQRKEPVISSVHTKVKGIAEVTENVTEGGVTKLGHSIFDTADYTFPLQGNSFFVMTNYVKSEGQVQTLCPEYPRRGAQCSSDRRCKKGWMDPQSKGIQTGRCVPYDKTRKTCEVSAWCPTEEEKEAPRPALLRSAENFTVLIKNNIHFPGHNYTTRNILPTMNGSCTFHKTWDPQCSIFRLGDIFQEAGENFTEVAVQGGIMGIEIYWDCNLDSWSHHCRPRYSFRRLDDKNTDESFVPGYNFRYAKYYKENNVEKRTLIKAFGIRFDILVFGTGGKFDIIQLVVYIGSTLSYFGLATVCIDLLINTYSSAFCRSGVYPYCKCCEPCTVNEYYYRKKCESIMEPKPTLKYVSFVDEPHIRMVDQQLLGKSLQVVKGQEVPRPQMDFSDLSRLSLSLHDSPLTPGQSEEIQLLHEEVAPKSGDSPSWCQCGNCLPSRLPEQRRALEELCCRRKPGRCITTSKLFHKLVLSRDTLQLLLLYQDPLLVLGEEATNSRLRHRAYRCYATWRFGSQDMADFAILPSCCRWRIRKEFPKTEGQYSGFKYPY

P2X purinoceptor 7 [8] = target: T2, P2X purinoceptor 7; assay: Displacement of [3H]-A-804598 from human P2X7 receptor expressed in HEK293 cell membrane by in vitro binding assay; assay type: cell membranes
[9] = Efflux ratio of permeability across basolateral to apical side over apical to basolateral side in MDCK2-MDR1 cells; assay type: ADME, cell-based, Canis lupus familiaris; details: dog, MDCK-MDR1
Outline: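 MDR1-MDCK monolayers; permeability measured in both A-to-B and B-to-A directions, in triplicate. Efflux ratio taken as B:A over A:B permeation.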

P2X purinoceptor 7 [10] = target: T3, P2X purinoceptor 7; assay: Displacement of [3H]-A-804598 from mouse P2X7 receptor expressed in HEK293 cell membrane by in vitro binding assay; assay type: cell membranes

Compound: C[C@H](N/C(=N/C#N)Nc1cccc2ncccc12)c1ccccc1
- IC50 (P2X purinoceptor 7 [1]): 6.1 nM
- IC50 (THP-1): 15 nM
- Ki (P2X purinoceptor 7 [2]): 3.9 nM
- CLint scaled at 1 h, 1 µM (in vitro [3]): 23.3 mL/min/kg
- CLint scaled at 1 h, 1 µM (in vitro [4]): 71.7 mL/min/kg
- Papp A:B [5]: 9.3 ×10⁻⁶ cm/s

Compound: O=C(NCC12CC3CC(CC(C3)C1)C2)c1cc(CCCNCCCO)ccc1Cl [AZD9056]
- IC50 (P2X purinoceptor 7 [6]): 3.5 nM
- IC50 (P2X purinoceptor 7 [1]): 4.4 nM
- IC50 (P2X purinoceptor 7 [7]): 1700 nM
- Ki (P2X purinoceptor 7 [8]): 15 nM
- Ki (P2X purinoceptor 7 [2]): 130 nM
- efflux ratio [9]: 17
- CLint scaled at 1 h, 1 µM (in vitro [3]): 20 mL/min/kg
- CLint scaled at 1 h, 1 µM (in vitro [4]): 43.3 mL/min/kg
- Papp A:B [5]: 0.7 ×10⁻⁶ cm/s

Compound: O=C(NCC1(N2CCN(c3ccccc3)CC2)CCOCC1)c1cccnc1Sc1ccccc1
- IC50 (P2X purinoceptor 7 [6]): 35 nM
- IC50 (P2X purinoceptor 7 [1]): 4.7 nM
- IC50 (P2X purinoceptor 7 [7]): 0.65 nM
- Ki (P2X purinoceptor 7 [2]): 98 nM
- efflux ratio [9]: 1.1
- CLint scaled at 1 h, 1 µM (in vitro [3]): 283 mL/min/kg
- CLint scaled at 1 h, 1 µM (in vitro [4]): 433 mL/min/kg
- Papp A:B [5]: 11 ×10⁻⁶ cm/s

Compound: Clc1cccc(-c2nnnn2Cc2cccnc2)c1Cl
- IC50 (P2X purinoceptor 7 [6]): 2100 nM
- IC50 (P2X purinoceptor 7 [1]): 910 nM
- IC50 (P2X purinoceptor 7 [7]): 2900 nM
- Ki (P2X purinoceptor 7 [8]): 68 nM
- Ki (P2X purinoceptor 7 [2]): 200 nM
- CLint scaled at 1 h, 1 µM (in vitro [3]): 16.7 mL/min/kg
- CLint scaled at 1 h, 1 µM (in vitro [4]): 767 mL/min/kg

Compound: O=C(NCC1(O)CCC(F)(F)CC1)c1cc(-c2ncc(F)cn2)ccc1Cl
- IC50 (P2X purinoceptor 7 [1]): 5500 nM
- IC50 (P2X purinoceptor 7 [7]): > 10000 nM
- Ki (P2X purinoceptor 7 [2]): 4800 nM
- CLint scaled at 1 h, 1 µM (in vitro [3]): 7.83 mL/min/kg
- CLint scaled at 1 h, 1 µM (in vitro [4]): 53.3 mL/min/kg
- Papp A:B [5]: 18 ×10⁻⁶ cm/s

Compound: FC(F)(F)c1cccc(-c2nnnn2Cc2cccnc2)c1Cl
- IC50 (P2X purinoceptor 7 [6]): 57 nM
- IC50 (P2X purinoceptor 7 [1]): 71 nM
- IC50 (P2X purinoceptor 7 [7]): 300 nM
- IC50 (THP-1): 140 nM
- Ki (P2X purinoceptor 7 [8]): 7.4 nM
- Ki (P2X purinoceptor 7 [2]): 16 nM
- Ki (P2X purinoceptor 7 [10]): 48 nM
- efflux ratio [9]: 0.77
- CLint scaled at 1 h, 1 µM (in vitro [3]): 75 mL/min/kg
- CLint scaled at 1 h, 1 µM (in vitro [4]): 417 mL/min/kg
- Papp A:B [5]: 40 ×10⁻⁶ cm/s

Compound: O=C(NCC1CCCCCC1)c1cn(CCO)c2ccccc12
- IC50 (P2X purinoceptor 7 [6]): 72 nM
- IC50 (P2X purinoceptor 7 [1]): 1500 nM
- IC50 (P2X purinoceptor 7 [7]): 240 nM
- efflux ratio [9]: 0.7
- CLint scaled at 1 h, 1 µM (in vitro [3]): 883 mL/min/kg
- CLint scaled at 1 h, 1 µM (in vitro [4]): 533 mL/min/kg
- Papp A:B [5]: 5.9 ×10⁻⁶ cm/s

Compound: CN1C(=O)CC[C@H]1C(=O)NCc1cccc(C(F)(F)F)c1Cl [GSK1482160]
- IC50 (P2X purinoceptor 7 [6]): 20 nM
- IC50 (P2X purinoceptor 7 [1]): 1900 nM
- IC50 (P2X purinoceptor 7 [7]): 2300 nM
- Ki (P2X purinoceptor 7 [8]): 5.7 nM
- Ki (P2X purinoceptor 7 [2]): 510 nM
- efflux ratio [9]: 0.72
- CLint scaled at 1 h, 1 µM (in vitro [3]): 5 mL/min/kg
- CLint scaled at 1 h, 1 µM (in vitro [4]): 16.7 mL/min/kg
- Papp A:B [5]: 20 ×10⁻⁶ cm/s

Compound: O=C(NC[C@@H](c1ccc(Cl)cc1)N1CCOCC1)c1sc(-c2ncccn2)nc1C(F)(F)F
- IC50 (P2X purinoceptor 7 [1]): 95 nM

Compound: O=C(Cc1cccc(C(F)(F)F)c1Cl)NC1COc2ncccc21 (stereo not given)
- IC50 (P2X purinoceptor 7 [6]): 5.5 nM
- IC50 (P2X purinoceptor 7 [1]): 260 nM
- IC50 (P2X purinoceptor 7 [7]): 320 nM
- IC50 (THP-1): 27 nM
- Ki (P2X purinoceptor 7 [8]): 5.6 nM
- Ki (P2X purinoceptor 7 [10]): 100 nM
- efflux ratio [9]: 0.83
- CLint scaled at 1 h, 1 µM (in vitro [3]): 26.7 mL/min/kg
- CLint scaled at 1 h, 1 µM (in vitro [4]): 85 mL/min/kg
- Papp A:B [5]: 25 ×10⁻⁶ cm/s

Compound: CN1CCc2c(cccc2C(=O)NCC2(N3CCN(c4ccccc4)CC3)CCCCC2)C1
- efflux ratio [9]: 1.1
- CLint scaled at 1 h, 1 µM (in vitro [4]): 200 mL/min/kg
- Papp A:B [5]: 0.25 ×10⁻⁶ cm/s

Compound: COc1ccc(CC(=O)NC(N/C(=N/C#N)Nc2cccc3ncccc23)C(C)(C)C)cc1OC (stereo not given)
- IC50 (P2X purinoceptor 7 [6]): 81 nM
- IC50 (P2X purinoceptor 7 [7]): 250 nM
- Ki (P2X purinoceptor 7 [8]): 130 nM
- Papp A:B [5]: 0.2 ×10⁻⁶ cm/s

Compound: COC[C@H](O)Cn1c(=O)cnn(-c2ccc(Cl)c(C(=O)NCC3(O)CCCCCC3)c2)c1=O [CE-224535]
- IC50 (P2X purinoceptor 7 [6]): 0.76 nM
- IC50 (P2X purinoceptor 7 [1]): 470 nM
- IC50 (P2X purinoceptor 7 [7]): 660 nM
- Papp A:B [5]: 0.6 ×10⁻⁶ cm/s

From ChEMBL document CHEMBL5055621, “Synthesis and Characterization of the Novel Rodent-Active and CNS-Penetrant P2X7 Receptor Antagonist Lu AF27139” (J Med Chem, 2021)
